# ChEMBL document CHEMBL1125002, “Antiarthritic and suppressor cell inducing activity of azaspiranes: structure-function relationships of a novel class of immunomodulatory agents” (J Med Chem, 1990)
# The source made the active and inactive calls. No cut-off for these calls is given here.
# Columns and labels:
# [1] = system: Rattus norvegicus; assay: Adjuvant arthritic rat activity determined with respect to spirogermanium at a dose of 30 mg/kg; format: functional
# In short: (§1)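 Lewis rats given adjuvant on day 0. Drug homogenized in aqueous 0.5% gum tragacanth, given orally at 10 mL/kg daily on days 0–10. Volume of the noninjected (secondary) hind paw measured on day 16 by mercury displacement. Activity is relative to non-drug controls and scaled to spirogermanium at 30 mg/kg, which is set at 1.00. Significance by Student's t test.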
# [2] = system: Rattus norvegicus; assay: Total starting number of animals upon administration at a dose of 30 mg/kg; 8/8; format: functional
# [3] = system: Rattus norvegicus; assay: Adjuvant arthritic rat activity with respect to spirogermanium at a dose of 30 mg/kg; format: functional; in short: as §1
# [4] = system: Rattus norvegicus; assay: Total starting number of animals upon administration at a dose of 30 mg/kg; 0/7; format: functional
# [5] = system: Rattus norvegicus; assay: Adjuvant arthritic rat activity with respect to spirogermanium at a dose of 15 mg/kg; format: functional; in short: as §1
# [6] = system: Rattus norvegicus; assay: Total starting number of animals upon administration at a dose of 15 mg/kg; 1/8; format: functional
# [7] = system: Rattus norvegicus; assay: Total starting number of animals upon administration at a dose of 30 mg/kg; 0/8; format: functional
# [8] = system: Rattus norvegicus; assay: Adjuvant arthritic rat activity with respect to spirogermanium at a dose of 7.5 mg/kg; format: functional; in short: as §1
# [9] = system: Rattus norvegicus; assay: Total starting number of animals upon administration at a dose of 15 mg/kg; 2/8; format: functional
# [10] = system: Rattus norvegicus; assay: Total starting number of animals upon administration at a dose of 7.5 mg/kg; 8/8; format: functional
# [11] = system: Rattus norvegicus; assay: Total starting number of animals upon administration at a dose of 30 mg/kg; 7/7; format: functional
# [12] = system: Rattus norvegicus; assay: Total starting number of animals upon administration at a dose of 90 mg/kg; 0/7; format: functional
# [13] = system: Rattus norvegicus; assay: Adjuvant arthritic rat activity with respect to spirogermanium at a dose of 10 mg/kg; format: functional
# [14] = system: Rattus norvegicus; assay: Total starting number of animals upon administration at a dose of 10 mg/kg; 7/7; format: functional
# [15] = system: Rattus norvegicus; assay: Total starting number of animals upon administration at a dose of 30 mg/kg; 6/6; format: functional
# [16] = system: Rattus norvegicus; assay: (§2) Adjuvant arthritic rat activity with respect to spirogermanium at a dose of 60 mg/kg; format: functional
# [17] = system: Rattus norvegicus; assay: Total starting number of animals upon administration at a dose of 30 mg/kg; 7/8; format: functional
# [18] = system: Rattus norvegicus; assay: Total starting number of animals upon administration at a dose of 30 mg/kg; 5/6; format: functional
# [19] = system: Rattus norvegicus; assay: Total starting number of animals upon administration at a dose of 60 mg/kg; 5/8; format: functional
# [20] = system: Rattus norvegicus; assay: as §2; format: functional; in short: as §1; remark: listed apart in the source
# [21] = system: Rattus norvegicus; assay: Total starting number of animals upon administration at a dose of 30 mg/kg; 3/8; format: functional
# [22] = system: Rattus norvegicus; assay: Adjuvant arthritic rat activity with respect to spirogermanium at a dose of 15 mg/kg, inactive; format: functional, organism-based; design: dose 15 mg/kg
# [23] = system: Rattus norvegicus; assay: Total starting number of animals upon administration at a dose of 15 mg/kg; 0/7; format: functional, organism-based; design: dose 15 mg/kg
# [24] = system: Rattus norvegicus; assay: Adjuvant arthritic rat activity with respect to spirogermanium at a dose of 30 mg/kg, active; format: functional, organism-based; design: dose 30 mg/kg
# [25] = system: Rattus norvegicus; assay: Total starting number of animals upon administration at a dose of 60 mg/kg; 0/7; format: functional, organism-based; design: dose 60 mg/kg
# [26] = system: Rattus norvegicus; assay: Total starting number of animals upon administration at a dose of 60 mg/kg; 8/8; format: functional
# [27] = system: Rattus norvegicus; assay: Total starting number of animals upon administration at a dose of 25 mg/kg; 7/7; format: functional
# [28] = system: Rattus norvegicus; assay: Adjuvant arthritic rat activity with respect to spirogermanium at a dose of 25 mg/kg; format: functional
# [29] = system: Rattus norvegicus; assay: Total starting number of animals upon administration at a dose of 15 mg/kg; 8/8; format: functional
# [30] = system: Rattus norvegicus; assay: Total starting number of animals upon administration at a dose of 60 mg/kg; 0/6; format: functional
Molecule,Activity [1],Survival [2],further results
CCCC1(CCC)CCC2(CCN(CCN(C)C)C2)CC1,0,8,–
CCCC1(CCC)CCC2(CCN(CCCCCCCN(C)C)C2)CC1,–,8,Activity [3]: 1.57
CCCC1(CCC)CCC2(CCN(CCCN(CC)CC)C2)CC1 [ATIPRIMOD],1.42,8,–
CCCC1(CCC)CCC2(CCN(CCCN3CCCC3)C2)CC1,1.03,8,–
CCCC1(CCC)CCC2(CCN(CCCCCCN(C)C)C2)CC1,1.2,8,–
CCCCN(CCCC)CCCN1CCC2(CCC(CCC)(CCC)CC2)C1,0.07,8,–
CCCC1(CCC)CCC2(CCN(CCCN3CCOCC3)C2)CC1.Cl,0,–,Survival [4]: 0; Activity [5]: 0; Survival [6]: 1
CCCCC1(CCCC)CCC2(CCN(CCCN(C)C)C2)CC1,–,–,Survival [7]: 0; Activity [8]: 0.41; Survival [9]: 2; Survival [10]: 8
CCC1(CC)CCC2(CCN(CCCN(C)C)C2)CC1,0.57,–,Survival [11]: 7; Survival [12]: 0; Activity [13]: 0.1; Survival [14]: 7
CCCC1(CCC)CCC2(CCN(CCCNC(C)=O)C2)CC1,0.24,–,Survival [15]: 6
CN(C)CCCN1CCC2(CC[Si](C)(C)CC2)C1,–,0,Activity [16]: 0
CC(C)CC1(CC(C)C)CCC2(CCN(CCCN(C)C)C2)CC1,0.97,–,Survival [17]: 7
CCCC1(CCC)CCC2(CCN(CCCNC)C2)CC1,1.55,–,Survival [15]: 6
CCCC1(CCC)CCC2(CCN(CCCN)C2)CC1,0.91,–,Survival [18]: 5
CCCN(CCC)CCCN1CCC2(CCC(CCC)(CCC)CC2)C1,0.43,8,–
CCCC1(CCC)CCC2(CCN(CCCN3CCCCC3)C2)CC1,1.7,8,–
CCCC1(CCC)CCC2(CCN(CCCCCN(C)C)C2)CC1,0.82,8,–
CN(C)CCCN1CCC2(CCC(C(C)(C)C)CC2)CC1,0.33,–,Survival [11]: 7; Survival [12]: 0; Activity [13]: 0.04; Survival [14]: 7
CN(C)CCCN1CCC2(CCC3(CCCCCC3)CC2)C1,0.22,8,Survival [19]: 5; Activity [20]: 1.7
CCCC1(CCC)CCC2(CCN(CCCN(C)C)CC2)CC1,1.02,–,Survival [21]: 3
"[3-(8,8-Diethyl-2-aza-8-germa-spiro[4.5]dec-2-yl)-propyl]-dimethyl-amine",–,–,Activity [22]: inactive; Survival [4]: 0; Survival [23]: 0; Activity [24]: Active; Survival [25]: 0

Molecule,Activity [1],Survival [2],further results
CN(C)CCCN1CCC2(CCCCC2)CC1,0.2,8,–
CN(C)CCCN1CCC2(CCC(C(C)(C)C)CC2)C1 (stereo not given),0.31,8,–
CN(C)CCCN1CCC2(CCC(C)(C)CC2)C1,0.12,8,–
CN(C)CCCN1CCC2(CCCCC2)C1,0.27,8,–
CCC1(CC)CCC2(CCN(CCCN(C)C)CC2)CC1,0.3,–,Survival [11]: 7; Survival [12]: 0; Activity [13]: 0.03; Survival [14]: 7
CCCC1(CCC)CCC2(CCN(CCCCN(C)C)C2)CC1,0.46,8,–
CN(C)CCCN1CCC2(CCC(c3ccccc3)CC2)C1 (stereo not given),0.25,8,–
CCCC1(CCC)CCC2(CCN(CCCO)C2)CC1.Cl,–,–,Survival [26]: 8; Activity [20]: 0.31
CN(C)CCCN1CCC2(CCSCC2)C1,–,–,Survival [27]: 7; Activity [28]: 0
CC1CCC2(CC1)CCN(CCCN(C)C)CC2,0.25,8,–
CC[Si]1(CC)CCC2(CCN(CCCN(C)C)C2)CC1,0.92,8,Activity [5]: 0.27; Survival [29]: 8
CN(C)CCCN1CC2C3CCC(CC3)C2C1.Cl (stereo not given),0.35,8,–
CN(C)CCCN1CCC2(CCCCCC2)C1.Cl,0.2,8,–
CN(C)CCCN1CCC2(CC3CCC2C3)C1.Cl (stereo not given),0,8,Survival [26]: 8; Activity [20]: 0.1
CCCC1(CCC)CCC2(CC1)CC[N+](C)(CCC[N+](C)(C)C)C2 (stereo not given),0.05,8,–
CCCCCC1(CCCCC)CCC2(CCN(CCCN(C)C)CC2)CC1,–,–,Survival [7]: 0; Activity [5]: 0.18; Activity [8]: 0.18; Survival [29]: 8; Survival [10]: 8
CCCC1(CCC)CCC2(CCN(CCCN(C)C)C2)CC1,1.35,8,Survival [30]: 0; Activity [5]: 0.18; Survival [29]: 8
CC1CCCC2(CCN(CCCN(C)C)C2)C1.Cl (stereo not given),0,8,–
CCCCCCCCCCC1CCC2(CC1)CCN(CCCN(C)C)C2 (stereo not given),–,8,Activity [3]: 0.78
CCCCCC1(CCCCC)CCN(CCCN(C)C)C1.Cl,0.19,8,–
